By half-life is commonly meant the time needed for the level to fall by half in the phase considered. The term Ki denotes a dissociation constant, usually derived from enzyme kinetics or from competition with a known ligand. As usually defined, the IC50 is the midpoint of a concentration-inhibition curve.

A short description of data set [1]: Half life in rat liver microsomes at 10 uM in presence of NADPH generating system by LC-MS/MS analysis. In kind it is ADME, Microsome. In general terms: Liver microsomes are vesicles of endoplasmic reticulum, rich in cytochrome P450 enzymes.
Data set [2] in a line: Effect on locomotor activity in mouse assessed as increase in total ambulations at 3 to 56 mg/kg, ip measured during 30 mins of 2 hrs test by open field test. Format: ADME, organism-based. Conditions: in vivo. An outline of the steps: (§1)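 Mice acclimatized ~2 h, injected i.p. then placed immediately in open-field chambers with infrared beam arrays; beam breaks over 2 h converted to distance; maximum distance per 30 min reported; n=6 per group, each mouse used once; two-way ANOVA (Drug, Dose) with Tukey post-hoc versus vehicle.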

A short description of data set [3]: Half life in mouse liver microsomes at 10 uM in presence of NADPH by LC-MS/MS analysis. In kind it is ADME, Microsome.
The nature of data set [4]: Effect on locomotor activity in mouse assessed as increase in total ambulations at 3 to 30 mg/kg, ip measured during 30 mins of 2 hrs test by open field test. In kind it is ADME, organism-based. Conditions: in vivo. Summed up:
as §1

Data set [5] is described as follows: Half life in human liver microsomes at 10 uM after 60 mins in presence of NADPH by LC-MS/MS analysis. In kind it is ADME, Microsome. Conditions: for half-life at 10 µM: liver microsomes.
A short description of data set [6]: Drug metabolism in mouse liver microsomes assessed as 1-(2-((Bis(4-fluorophenyl)methyl)thio)ethyl)-3,5-cis-dimethylpiperazine metabolite formation by HPLC/MS analysis. Format: ADME, Microsome.
Data set [7] has as its target Sigma non-opioid intracellular receptor 1 (Cavia porcellus, UniProt Q60492). Nature of the data set: Displacement of [3H]-(+)-pentazocine from Sigma1 receptor in guinea pig cortex membranes incubated for 120 mins by microbeta scintillation counting method. Format: cell membranes. (In general: Displacement assays read how much labelled ligand stays bound in the presence of the test substance.)

A short description of data set [8]: Stability in human liver microsomes assessed as parent compound remaining at 10 uM after 60 mins in presence of NADPH by LC-MS/MS analysis. Format: ADME, Microsome. Conditions: read-out: Stability.
Data set [9] deals with Sodium-dependent dopamine transporter (Rattus norvegicus, UniProt P23977). Nature of the data set: Displacement of [3H]WIN35428 from DAT in Sprague-Dawley rat striatum membranes incubated for 120 mins by microbeta scintillation counting method. In kind it is cell membranes, Membrane.
Sodium-dependent dopamine transporter (Rattus norvegicus, UniProt P23977), sequence (P23977 whole entry): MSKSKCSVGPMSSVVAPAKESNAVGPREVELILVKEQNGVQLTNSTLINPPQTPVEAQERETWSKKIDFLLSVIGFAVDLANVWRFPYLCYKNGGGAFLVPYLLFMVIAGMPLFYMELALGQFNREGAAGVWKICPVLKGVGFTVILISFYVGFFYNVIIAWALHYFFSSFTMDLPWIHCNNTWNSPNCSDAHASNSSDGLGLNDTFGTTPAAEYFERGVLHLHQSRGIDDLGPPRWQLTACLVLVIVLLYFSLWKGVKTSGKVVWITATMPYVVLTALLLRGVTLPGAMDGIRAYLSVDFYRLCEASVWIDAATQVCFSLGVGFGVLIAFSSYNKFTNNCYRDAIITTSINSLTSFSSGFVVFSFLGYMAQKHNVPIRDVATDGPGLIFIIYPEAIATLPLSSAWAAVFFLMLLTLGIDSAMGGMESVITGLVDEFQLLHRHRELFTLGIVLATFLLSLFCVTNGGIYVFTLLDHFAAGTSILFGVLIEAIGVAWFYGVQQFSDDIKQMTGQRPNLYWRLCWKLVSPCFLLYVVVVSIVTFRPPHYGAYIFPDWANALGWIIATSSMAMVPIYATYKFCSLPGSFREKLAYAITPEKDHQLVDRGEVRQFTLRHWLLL
Data set [10] has as its target T1, Sodium-dependent dopamine transporter (Homo sapiens, UniProt Q01959). Nature of the data set: Displacement of [3H]WIN35428 from DAT (unknown origin) transiently expressed in COS7 cells incubated for > 90 mins by beta scintillation counting method. Format: cell-based, COS-7.
Data set [11] can be described thus: Effect on locomotor activity in mouse assessed as increase in total ambulations at 1 to 30 mg/kg, ip measured during 30 mins of 2 hrs test by open field test. In kind it is ADME, organism-based. Conditions: in vivo. Summed up: as §1
A short description of data set [12]: Stability in mouse liver microsomes assessed as parent compound remaining at 10 uM after 60 mins in presence of NADPH by LC-MS/MS analysis. In kind it is ADME, Microsome. Particulars: read-out: Stability.
In data set [13] the target is Voltage-gated inwardly rectifying potassium channel KCNH2 (Homo sapiens, UniProt Q12809). Nature of the data set: Inhibition of human ERG.
Voltage-gated inwardly rectifying potassium channel KCNH2, sequence (Q12809 whole entry): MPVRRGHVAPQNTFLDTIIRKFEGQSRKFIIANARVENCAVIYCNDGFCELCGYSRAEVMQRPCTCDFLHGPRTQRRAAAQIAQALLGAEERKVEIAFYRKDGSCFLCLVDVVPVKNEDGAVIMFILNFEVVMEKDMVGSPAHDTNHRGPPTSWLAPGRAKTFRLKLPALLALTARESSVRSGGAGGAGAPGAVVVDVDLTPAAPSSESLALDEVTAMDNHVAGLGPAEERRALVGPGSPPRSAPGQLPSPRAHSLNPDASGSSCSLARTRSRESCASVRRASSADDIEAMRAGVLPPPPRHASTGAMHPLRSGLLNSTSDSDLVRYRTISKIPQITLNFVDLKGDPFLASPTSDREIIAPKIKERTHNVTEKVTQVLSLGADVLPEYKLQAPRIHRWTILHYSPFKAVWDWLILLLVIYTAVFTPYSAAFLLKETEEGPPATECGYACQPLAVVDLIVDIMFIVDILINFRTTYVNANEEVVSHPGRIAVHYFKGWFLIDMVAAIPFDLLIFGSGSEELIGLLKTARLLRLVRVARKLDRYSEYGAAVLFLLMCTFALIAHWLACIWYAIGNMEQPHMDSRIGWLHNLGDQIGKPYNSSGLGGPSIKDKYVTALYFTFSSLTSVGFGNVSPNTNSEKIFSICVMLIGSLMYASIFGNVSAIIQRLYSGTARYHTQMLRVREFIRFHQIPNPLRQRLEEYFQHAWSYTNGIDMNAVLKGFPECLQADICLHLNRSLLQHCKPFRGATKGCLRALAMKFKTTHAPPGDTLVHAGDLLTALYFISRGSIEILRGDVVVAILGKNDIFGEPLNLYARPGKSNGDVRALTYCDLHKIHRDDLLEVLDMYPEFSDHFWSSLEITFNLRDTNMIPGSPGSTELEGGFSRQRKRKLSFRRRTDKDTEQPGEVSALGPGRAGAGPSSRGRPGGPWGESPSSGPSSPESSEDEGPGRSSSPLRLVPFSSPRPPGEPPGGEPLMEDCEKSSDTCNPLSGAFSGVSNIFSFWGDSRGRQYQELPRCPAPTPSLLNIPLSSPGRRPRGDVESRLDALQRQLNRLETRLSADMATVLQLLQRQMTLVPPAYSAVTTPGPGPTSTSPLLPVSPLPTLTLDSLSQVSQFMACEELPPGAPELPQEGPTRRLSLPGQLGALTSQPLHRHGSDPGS
In data set [14] the target is T1, Sodium-dependent dopamine transporter. Nature of the data set: Inhibition of human DAT transiently expressed in COS7 cells assessed as reduction in [3H]-DA uptake measured after 5 mins by beta-scintillation counting method. Format: cell-based, COS-7.
Data set [15] is described as follows: Effect on locomotor activity in mouse assessed as increase in total ambulations at 1 to 10 mg/kg, ip measured during 30 mins of 2 hrs test by open field test. In kind it is ADME, organism-based. Conditions: in vivo. Summed up:
as §1

In data set [16] the target is Sodium-dependent serotonin transporter (Rattus norvegicus, UniProt P31652). Nature of the data set: Displacement of [3H]citalopram from SERT in Sprague-Dawley rat midbrain membranes incubated for 60 mins by microbeta scintillation counting method. In kind it is cell membranes, Membrane.
Sodium-dependent serotonin transporter, sequence (P31652 whole entry): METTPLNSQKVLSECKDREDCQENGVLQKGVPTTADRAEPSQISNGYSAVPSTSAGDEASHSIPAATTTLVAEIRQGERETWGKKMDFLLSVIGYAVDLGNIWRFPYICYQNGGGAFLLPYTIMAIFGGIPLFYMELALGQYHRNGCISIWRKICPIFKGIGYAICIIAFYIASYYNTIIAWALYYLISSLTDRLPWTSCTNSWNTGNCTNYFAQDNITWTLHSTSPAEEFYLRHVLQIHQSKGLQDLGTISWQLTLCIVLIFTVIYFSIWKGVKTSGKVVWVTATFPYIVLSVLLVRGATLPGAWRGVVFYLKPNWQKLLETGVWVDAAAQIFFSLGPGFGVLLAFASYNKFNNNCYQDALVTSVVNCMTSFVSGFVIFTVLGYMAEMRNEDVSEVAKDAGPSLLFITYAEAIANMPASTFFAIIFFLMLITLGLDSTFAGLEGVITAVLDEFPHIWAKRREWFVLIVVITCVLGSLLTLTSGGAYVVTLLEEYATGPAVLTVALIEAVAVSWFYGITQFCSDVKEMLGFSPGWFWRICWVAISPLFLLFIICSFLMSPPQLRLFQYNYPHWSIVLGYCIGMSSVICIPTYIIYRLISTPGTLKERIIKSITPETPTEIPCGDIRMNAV

Sigma non-opioid intracellular receptor 1, sequence (Q60492 whole entry): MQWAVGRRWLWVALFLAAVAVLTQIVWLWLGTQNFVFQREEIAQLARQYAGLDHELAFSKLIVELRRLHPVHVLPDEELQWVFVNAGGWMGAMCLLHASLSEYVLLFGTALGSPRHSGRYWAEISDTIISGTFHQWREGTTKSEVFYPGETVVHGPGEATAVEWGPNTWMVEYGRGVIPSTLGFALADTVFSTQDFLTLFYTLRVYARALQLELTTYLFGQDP
T1 sequence (Q01959 whole entry): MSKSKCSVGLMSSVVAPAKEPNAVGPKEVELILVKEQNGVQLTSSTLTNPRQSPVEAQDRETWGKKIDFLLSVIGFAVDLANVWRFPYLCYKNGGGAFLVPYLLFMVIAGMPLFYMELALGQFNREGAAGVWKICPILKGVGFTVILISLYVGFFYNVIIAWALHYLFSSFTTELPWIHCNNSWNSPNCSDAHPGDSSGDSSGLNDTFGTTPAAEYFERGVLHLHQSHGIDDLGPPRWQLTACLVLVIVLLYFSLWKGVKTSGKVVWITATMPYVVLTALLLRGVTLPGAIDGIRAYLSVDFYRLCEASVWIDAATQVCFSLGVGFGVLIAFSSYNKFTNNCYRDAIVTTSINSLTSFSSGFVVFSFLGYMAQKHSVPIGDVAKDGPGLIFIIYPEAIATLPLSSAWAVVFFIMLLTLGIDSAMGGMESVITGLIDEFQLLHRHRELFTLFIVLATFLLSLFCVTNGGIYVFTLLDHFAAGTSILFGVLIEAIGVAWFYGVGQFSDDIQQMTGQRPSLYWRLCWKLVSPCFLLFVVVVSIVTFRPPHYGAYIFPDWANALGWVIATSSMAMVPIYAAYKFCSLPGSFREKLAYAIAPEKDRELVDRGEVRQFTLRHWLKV

As to `CC(O)CN1CCN(CC[S+]([O-])C(c2ccc(F)cc2)c2ccc(F)cc2)CC1` (centres undefined), the half-life at 10 µM in [1] and in data set [3] was 126 min throughout. The Activity result in data set [2] was “Non-Toxic”.
As to `COC(=O)[C@H]1[C@@H](OC(=O)c2ccccc2)C[C@@H]2CC[C@H]1N2C` [COCAINE], the Activity entry in data set [4] was “Toxic”.
Take `CC(O)CN1[C@H](C)CN(CCSC(c2ccc(F)cc2)c2ccc(F)cc2)C[C@@H]1C` (mixture of isomers): the t1/2 in [5] (microsomes, 1 h, 10 µM) was above 40 min. Moreover, in [6], the Drug metabolism result is listed as “Metabolite_Detected”. In addition, the inhibitory constant (Ki) in data set [7] is 5.62 nM; in [9], 23.1 nM; in [10], 58.3 nM; in [14] it was 100 nM. For the same molecule, the remaining at 1 h, 10 µM in data set [8] was above 30%; in [12], below 10%. In addition, in [3], the half-life at 10 µM was found to be 20 min. Besides, the Activity result in data set [11] was “Non-Toxic”. The molecule also showed an IC50 in data set [13] of 635 nM.
For `C[C@@H]1CN(CCSC(c2ccc(F)cc2)c2ccc(F)cc2)C[C@H](C)N1C[C@@H](C)O`, in [15], the Activity result is listed as “Non-Toxic”. Also, in [5], the half-life at 10 µM was above 40 min. The Ki in [7] worked out at 2.19 nM; in [16], 19800 nM; in data set [9], 39.4 nM. Further, the remaining at 1 h, 10 µM in data set [8] is above 30%; in data set [12] it was 30%.
In the case of `C[C@H](O)CN1[C@H](C)CN(CCSC(c2ccc(F)cc2)c2ccc(F)cc2)C[C@@H]1C`, the Activity entry in [15] is given as “Non-Toxic”. Also, in [5], the half-life at 10 µM was above 40 min. The figures for the inhibitory constant (Ki) in data set [7], in [16] and in data set [9] were 5.95 nM, 15600 nM and 28.5 nM, respectively. In addition, the values for the remaining at 1 h, 10 µM in [8] and in data set [12] were above 30% and 10%, respectively.

Values taken from ChEMBL document CHEMBL4613215, “Structure-Activity Relationships for a Series of (Bis(4-fluorophenyl)methyl)sulfinyl Alkyl Alicyclic Amines at the Dopamine Transporter: Functionalizing the Terminal Nitrogen Affects Affinity, Selectivity, and Metabolic Stability” (J Med Chem, 2020).
